This is an account of results in PubChem BioAssay.

Calls of active or inactive are those of the source.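 The calls were made as follows, unless noted: active = viability loss from added drug above about 55%, and viability with drug at most 40%, in both replicates (limit read from the data, passing the limit was not always enough); inconclusive = both conditions met in only one replicate; inactive = neither replicate meets both conditions.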

A short description of experiment [1]: SK-BR-3 cell growth inhibitors, pilot screen, 24 h, human (AID 572;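 active = viability at or below 10% of carrier control in both of two separate runs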;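 also: compound exposure lasted between 18 and 24 h rather than exactly 24 h; 100% = carrier-treated control wells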). The following applies: SK-BR-3 viability, CellTiter-Glo luminescence, at 10 µM, stronger effect = lower value.
Experiment [2] can be described thus: HUVEC growth inhibition – cell-based, human, primary screen (AID 575;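 active = viability at or below 30% in both replicate assays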;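 also: 100% = median of untreated cell wells with 0.1% DMSO on each plate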). The note with it: HUVEC proliferation, CellTiter-Glo luminescence, 72 h; at 10 µM; stronger effect = lower value. In a few lines: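 Test system – primary HUVEC, no more than 12 passages · Dosing – one dose, 10 µM final, 0.1% DMSO · Times – 72 h treatment at 37 °C · Measured by – ATP-based CellTiter-Glo luminescent read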

The nature of experiment [3]: reversal of MRP1-mediated doxorubicin resistance, pilot screen, H69AR cells, doxorubicin co-treatment (AID 601). The note with it: CellTiter-Glo, 72 h, at 10 µM; for differential viability (reversal): stronger effect = higher value.
Experiment [4] in a line: 384-well plate pilot, post-Golgi transport modulator project, inhibition of yeast transport mutant growth (AID 636; in the data active = inhibition above about 31%). The following applies: absorbance 615 nm, about 18 h, stronger effect = higher value.
Experiment [5] is described as follows: growth suppression of yeast trafficking mutant, preliminary HTS, modulators of trafficking downstream of Golgi apparatus project, 1536-format plate, OD 615 nm (AID 637; in the data active = inhibition above about 30%). The note with it: yeast transport mutant growth, absorbance 615 nm, 18 h; stronger effect = higher value.
[6] abbreviates: H69AR cells + 2 uM doxorubicin, measured here: viability with 2 uM doxorubicin, stronger effect = lower value.
[7] abbreviates: H69AR cells, compound alone cytotoxicity.

For the compound `Oc1c(I)cc(Cl)c2cccnc12`, the viability in experiment [1] was 84% (inactive); in experiment [2], 8.13% (active); in experiment [3] (setting [6]) it was 46.2%; in experiment [3] (setting [7]) it was 35.8%. The differential viability (reversal) in experiment [3] (H69AR cells + 2 uM doxorubicin) is -10.4% (inactive). The inhibition is 4.55% (inactive) in experiment [4] and 8.83% (inactive) in experiment [5].

`O=C(CC(SCCO)c1ccc2c(c1)OCO2)c1ccco1` (configuration not stated): the viability in experiment [1] is 77.5% (inactive); in experiment [2], 95% (inactive); in experiment [3] (setting [6]), 59.3%; in experiment [3] (setting [7]), 41.5%. Further, the differential viability (reversal) in experiment [3] (H69AR cells + 2 uM doxorubicin) was -17.8% (inactive). For the same compound, the results for the inhibition in experiment [4] and in experiment [5] were -7.57% (inactive) and -3.65% (inactive), respectively.

Turning to `CC[C@]1(O)CC2CN(CCc3c([nH]c4ccccc34)[C@@](C(=O)OC)(c3cc4c(cc3OC)N(C=O)[C@H]3[C@@](O)(C(=O)OC)[C@H](OC(C)=O)[C@]5(CC)C=CCN6CC[C@]43[C@@H]65)C2)C1` (some centres not stated), the viability in experiment [1] is 104% (inactive); in experiment [2], 34.6% (inactive); in experiment [3] (setting [6]) it was 53.5%; in experiment [3] (setting [7]), 26.5%. Also, the differential viability (reversal) in experiment [3] (H69AR cells + 2 uM doxorubicin) is -27% (inactive). Also, the values for the inhibition in experiment [4] and in experiment [5] were -0.91% (inactive) and -3.67% (inactive), respectively.

For `Cc1cc(C(=O)CSc2nc3ccccc3n2CCC#N)c(C)n1Cc1cccs1`, the viability in experiment [1] was 58% (inactive); in experiment [2] it was 110% (inactive); in experiment [3] (setting [6]), 32.9%; in experiment [3] (setting [7]), 31.7%. In addition, the differential viability (reversal) in experiment [3] (H69AR cells + 2 uM doxorubicin) is -1.21% (inactive). Besides, the inhibition was -5.41% (inactive) in experiment [4] and -3.09% (inactive) in experiment [5].

Take `CCCOc1ccc2nc(NC(=O)OC)[nH]c2c1`: the viability was 95% (inactive) in experiment [1], 37.3% (inactive) in experiment [2], 57.3% in experiment [3] (setting [6]) and 26.9% in experiment [3] (setting [7]). For the same compound, the differential viability (reversal) in experiment [3] (H69AR cells + 2 uM doxorubicin) is -30.4% (inactive). The figures for the inhibition in experiment [4] and in experiment [5] were -0.52% (inactive) and -1.5% (inactive), respectively.

With `O=C(Nc1cccc(-c2nnc(-c3ccccc3)o2)c1)C1CCCCC1`, the viability in experiment [1] is 88% (inactive); in experiment [2], 82.8% (inactive); in experiment [3] (setting [6]) it was 53.3%; in experiment [3] (setting [7]) it was 54%. The differential viability (reversal) in experiment [3] (H69AR cells + 2 uM doxorubicin) was 0.7% (inactive). Also, the inhibition in experiment [4] was -8.49% (inactive); in experiment [5], 3.55% (inactive).

Consider `COc1ccc(CCn2c(=N)c(C(=O)NCc3ccco3)cc3c(=O)n4ccccc4nc32)cc1`, for which the viability was 73% (inactive) in experiment [1], 57.9% (inactive) in experiment [2], 64.5% in experiment [3] (setting [6]) and 56.1% in experiment [3] (setting [7]). In addition, the differential viability (reversal) in experiment [3] (H69AR cells + 2 uM doxorubicin) is -8.4% (inactive). Moreover, the inhibition in experiment [4] is -6.76% (inactive); in experiment [5] it was -8.33% (inactive).

On to `CC(=O)O[C@@]12CO[C@@H]1C[C@H](O)[C@@]1(C)C(=O)[C@H](O)C3=C(C)[C@@H](OC(=O)[C@H](O)[C@@H](NC(=O)OC(C)(C)C)c4ccccc4)C[C@](O)([C@@H](OC(=O)c4ccccc4)[C@H]21)C3(C)C`, for which the viability in experiment [1] was 130% (inactive); in experiment [2], 40.7% (inactive); in experiment [3] (setting [6]), 98.8%; in experiment [3] (setting [7]) it was 19.2%. The differential viability (reversal) in experiment [3] (H69AR cells + 2 uM doxorubicin) is -79.6% (inactive). The inhibition in experiment [4] is -4.03% (inactive); in experiment [5], -2.33% (inactive).

In the case of `Cn1c(=O)cc(OCCCC(=O)Nc2ccc3c(c2)OCCO3)c2ccccc21`, the viability in experiment [1] was 101% (inactive); in experiment [2], 85.1% (inactive); in experiment [3] (setting [6]) it was 70.7%; in experiment [3] (setting [7]) it was 65.5%. Moreover, the differential viability (reversal) in experiment [3] (H69AR cells + 2 uM doxorubicin) is -5.2% (inactive). The inhibition in experiment [4] was -1.04% (inactive); in experiment [5], -6.39% (inactive).

In the case of `CN1CCN(c2ccc(Cl)cc2NC(=O)c2cccc(S(=O)(=O)N(C)C)c2)CC1`, the viability was 93% (inactive) in experiment [1], 71.6% (inactive) in experiment [2], 24.6% in experiment [3] (setting [6]) and 67.9% in experiment [3] (setting [7]). The differential viability (reversal) in experiment [3] (H69AR cells + 2 uM doxorubicin) was 43.3% (inactive). The inhibition was -5.47% (inactive) in experiment [4] and 1.27% (inactive) in experiment [5].

`COC(=O)Nc1nc2ccc(C(=O)c3ccccc3)cc2[nH]1`: the viability in experiment [1] is 109% (inactive); in experiment [2], 44.3% (inactive); in experiment [3] (setting [6]), 73.4%; in experiment [3] (setting [7]) it was 26.1%. Moreover, the differential viability (reversal) in experiment [3] (H69AR cells + 2 uM doxorubicin) was -47.3% (inactive). The inhibition is 42.3% (active) in experiment [4] and 90.2% (active) in experiment [5].
